This is an account of results in ChEMBL document CHEMBL2010694, “Indolyl and dihydroindolyl N-glycinamides as potent and in vivo active NPY5 antagonists” (Bioorg Med Chem Lett, 2012).

The source made the active and inactive calls. The calls are words filed in the database; no cut-off is given here. A value given as a limit tells only on which side of the number the result lay.

Data set [1] in a line: Protein binding in human. In kind it is ADME, organism-based. The settings on record: plasma, read-out: PB (converted).
Data set [2] concerns Brain. The data set can be described thus: Drug uptake in Sprague-Dawley rat brain at 10 mg/kg, po by LC-MS/MS analysis. Further details: dose 10 mg/kg, route oral. In kind it is ADME, organism-based. The settings on record: in vivo, read-out: Drug uptake. An outline of the steps: (§1)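 Male Sprague-Dawley rats (300–350 g), femoral artery cannulated; single 10 mg/kg oral dose in an appropriate vehicle, N = 3. Blood taken predose, 1, 2 and 4 h; brains then collected and stored at -80 °C. Equal portions of plasma or homogenized brain from the three rats pooled per time point, protein precipitated, quantified by LC/MS/MS.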

A short description of data set [3]: Cmax in Sprague-Dawley rat plasma at 2 mg/kg, po and 1 mg/kg, iv after 24 hrs wash out period by HPLC analysis. In kind it is ADME, organism-based. An outline of the steps: (§2)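 Male Sprague-Dawley rats (200–250 g), jugular and carotid artery cannulated; compound dissolved in 20% beta cyclodextrin, pH adjusted with methane sulfonic acid. Serial blood sampled at 12 time points over 24 h post dose by automated sampler; plasma from centrifugation analysed by HPLC; PK parameters by non-compartmental analysis of plasma concentration–time profile.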

Data set [4] can be described thus: Half life in Sprague-Dawley rat plasma at 2 mg/kg, po and 1 mg/kg, iv after 24 hrs wash out period by HPLC analysis. In kind it is ADME, organism-based. An outline of the steps:
as §2

Data set [5] in a line: Drug uptake in cPP-induced feeding Sprague-Dawley rat model brain at 0.1 mg/kg, po after 1 hr. In kind it is ADME, organism-based. Further details: dose 0.1 mg/kg, route oral. The settings on record: read-out: Drug uptake. The method, boiled down: (§3)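 Satellite animals from the cPP feeding study dosed orally at 0.1, 1 or 10 mg/kg; plasma (ng/mL) and brain (ng/g) levels measured 1 h after dosing.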

Data set [6] in a line: Drug uptake in cPP-induced feeding Sprague-Dawley rat model brain at 1 mg/kg, po after 1 hr. Type of data set: ADME, organism-based. Further details: dose 1 mg/kg, route oral. Particulars: read-out: Drug uptake. The method, boiled down: as §3
Data set [7] in a line: Absolute oral bioavailability in Sprague-Dawley rat at 2 mg/kg after 24 hrs wash out period by HPLC analysis. Type of data set: ADME, organism-based. The settings on record: in vivo. The method, boiled down: as §2
Data set [8] deals with Rattus norvegicus. Kind of data set: Antiobesity activity in cPP-induced feeding in Sprague-Dawley rat model assessed as reduction in food intake at 0.1 to 10 mg/kg, po measured 1 hr post cpp challenge. In kind it is functional, organism-based. The method, boiled down:
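Rats pretreated orally at 0.1, 1 or 10 mg/kg (vehicle 20% cyclodextrin) 1 h before intracerebroventricular infusion of Y5-selective peptide agonist cPP, 0.6 nmol in normal saline; food intake recorded, n = 7–14 per group.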

The nature of data set [9]: Clearance in Sprague-Dawley rat plasma at 2 mg/kg, po and 1 mg/kg, iv after 24 hrs wash out period by HPLC analysis. In kind it is ADME, organism-based. The method, boiled down: as §2
Data set [10] has as its system MDR. The data set can be described thus: Apparent permeability from apical to basolateral side in MDCK cells expressing MDR. In kind it is ADME, cell-based, Canis lupus familiaris. The settings on record: dog, MDCK-MDR1. The method, boiled down:
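Bidirectional permeability (A–B and B–A) across a Pgp-overexpressing mdr-MDCK cell monolayer; efflux ratio derived from the two Papp values, given in 10^-6 cm/s.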

Data set [11] concerns the target Cytochrome P450 2D6 (Homo sapiens, UniProt P10635). Kind of data set: Inhibition of CYP2D6. Type of data set: ADME.
The nature of data set [12]: Drug uptake in Sprague-Dawley rat brain at 10 mg/kg, po after 1 hr by LC-MS/MS analysis. In kind it is ADME, organism-based. Further details: dose 10 mg/kg, route oral. The settings on record: read-out: Drug uptake. The method, boiled down: as §1
A short description of data set [13]: Plasma concentration in cPP-induced feeding Sprague-Dawley rat model at 1 mg/kg, po after 1 hr. Type of data set: ADME, organism-based. More on the design: dose 1 mg/kg, route oral. The method, boiled down:
as §3

Data set [14] deals with Cytochrome P450 3A4 (Homo sapiens, UniProt P08684). The data set can be described thus: Inhibition of CYP3A4. Type of data set: ADME.
Sequence of Cytochrome P450 3A4 (P08684 whole entry): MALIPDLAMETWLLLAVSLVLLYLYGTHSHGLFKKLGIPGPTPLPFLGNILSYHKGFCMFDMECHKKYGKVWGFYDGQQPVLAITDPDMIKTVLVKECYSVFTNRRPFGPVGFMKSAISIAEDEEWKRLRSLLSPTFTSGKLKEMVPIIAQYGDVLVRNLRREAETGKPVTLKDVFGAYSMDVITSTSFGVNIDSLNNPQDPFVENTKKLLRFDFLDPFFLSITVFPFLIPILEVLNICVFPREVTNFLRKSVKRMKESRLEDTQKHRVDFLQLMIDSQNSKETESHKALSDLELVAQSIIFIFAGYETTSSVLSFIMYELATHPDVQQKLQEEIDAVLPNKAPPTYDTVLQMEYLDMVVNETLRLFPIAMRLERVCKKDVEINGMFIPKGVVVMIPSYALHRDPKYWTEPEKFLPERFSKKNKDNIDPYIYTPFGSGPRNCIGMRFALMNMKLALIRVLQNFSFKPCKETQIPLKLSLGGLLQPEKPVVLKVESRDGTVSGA
Data set [15] in a line: Tmax in Sprague-Dawley rat plasma at 2 mg/kg, po and 1 mg/kg, iv after 24 hrs wash out period by HPLC analysis. In kind it is ADME, organism-based. The method, boiled down:
as §2

Sequence of Cytochrome P450 2D6 (P10635 whole entry): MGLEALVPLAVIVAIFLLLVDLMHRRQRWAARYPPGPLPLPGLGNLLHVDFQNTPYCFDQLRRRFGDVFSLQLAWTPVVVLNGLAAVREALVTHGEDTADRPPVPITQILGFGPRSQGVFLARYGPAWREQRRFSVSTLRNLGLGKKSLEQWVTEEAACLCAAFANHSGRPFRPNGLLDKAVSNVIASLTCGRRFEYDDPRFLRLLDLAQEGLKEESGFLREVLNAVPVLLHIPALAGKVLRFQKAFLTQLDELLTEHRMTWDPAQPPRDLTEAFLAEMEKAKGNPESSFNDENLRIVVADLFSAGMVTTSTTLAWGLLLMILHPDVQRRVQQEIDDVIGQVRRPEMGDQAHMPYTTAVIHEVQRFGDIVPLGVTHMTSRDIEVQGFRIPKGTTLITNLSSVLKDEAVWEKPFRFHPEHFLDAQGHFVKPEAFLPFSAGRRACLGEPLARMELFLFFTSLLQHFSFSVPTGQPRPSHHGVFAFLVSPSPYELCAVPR

For the molecule `CC(C)S(=O)(=O)NC[C@H]1CC[C@H](NC(=O)CN2CCc3cc(Cl)ccc32)CC1`, the fraction unbound in [1] was 0.009. In data set [2], the concentration stood at 304 nM. In [3], this molecule had a maximum concentration (Cmax) of 700 ng/mL. In addition, the half-life in data set [4] was 4.4 h. In addition, the concentration at 1 h stood at 11 ng/g in [5], 104 ng/g in data set [6], 295 nM in data set [12] and 516 ng/mL in data set [13]. The molecule further registered a bioavailability in [7] of 100%. Further, in data set [8], the result was Active. This molecule had a clearance in data set [9] of 25 mL/min/kg. For the same molecule, in data set [10], the apical-to-basolateral permeability (Papp A→B) was found to be 2.31 ×10⁻⁶ cm/s. The IC50 in data set [11] is > 40000 nM; in data set [14], 700 nM. Further, the time to peak (Tmax) in [15] stood at 0.8 h.

As usually defined, the Cmax is the highest concentration seen after dosing. For orientation: half-life means the time in which the quantity being followed falls by half. Low values mean fast loss, high ones slow loss. By bioavailability is commonly meant dose-corrected exposure relative to a reference, in per cent. One may read the Papp A→B as the apparent permeability from the apical to the basolateral side of a cell layer. The term IC50 denotes the concentration that gives 50% inhibition. Read a low IC50 as inhibition by little substance. As usually defined, the Tmax is the time at which the peak concentration occurs.
